From ChEMBL document CHEMBL1126093, “Structural features of substituted purine derivatives compatible with depletion of human O6-alkylguanine-DNA alkyltransferase” (J Med Chem, 1992) come the findings set out here.

Test [1] has as its target T1, Methylated-DNA--protein-cysteine methyltransferase (Homo sapiens) (UniProt P16455).
T1 sequence (whole entry): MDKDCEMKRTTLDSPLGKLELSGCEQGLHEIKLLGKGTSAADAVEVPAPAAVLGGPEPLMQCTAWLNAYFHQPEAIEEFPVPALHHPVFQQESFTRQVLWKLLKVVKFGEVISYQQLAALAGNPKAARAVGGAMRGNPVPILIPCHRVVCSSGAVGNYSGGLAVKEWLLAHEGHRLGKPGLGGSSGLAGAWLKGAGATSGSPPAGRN
Briefly: In vitro inhibition of human alkyl transferase in HT-29 cell-free extracts. In a few lines: (§1)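 HT29 crude cell extract incubated 30 min with derivative (0–400 μM, from 100 mM DMSO stocks) in 50 mM Tris-HCl pH 7.5, 0.1 mM EDTA, 5 mM DTT. Remaining AGT activity measured as loss of O⁶-[³H]methylguanine from [³H]methylnitrosourea-methylated calf thymus DNA. Dose for 50% inactivation read from %-activity-remaining vs dose plots; at least duplicates averaged.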

Test [2] deals with T1, Methylated-DNA--protein-cysteine methyltransferase (Homo sapiens). Briefly: Inhibitory activity against alkyl transferase in HT-29 cells. Type of test: cell-based. A digest of the protocol:
(§2)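 HT29 cells plated at 5 × 10⁶ per T75 flask and grown 3 days. Medium then replaced with medium holding increasing derivative concentrations (range 0.05–400 μM where soluble) for 4 h. Cells rinsed with PBS, harvested, frozen at -80 °C, then extracted. AGT activity assayed by O⁶-[³H]methylguanine loss from [³H]methylated DNA. 50% inactivation dose taken from plots; at least duplicates.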

For test [3] the target is unchanged. The test is described as follows: Inhibitory activity against alkyl transferase in HT-29 cell-free extracts; inactive. In a few lines: as §1
The target is the same in test [4]. The test is described as follows: The compound was tested for its inhibitory activity against alkyl transferase in HT-29 cells; inactive. Type of test: cell-based. In a few lines:
as §2

The source made the active and inactive calls. No cut-off for these calls is given here.

As to `C=CCOc1nc(N)nc2nc[nH]c12`, the ED50 in test [1] stood at 20 µM; in test [2], 4 µM.
With `CCOC(=O)Cn1cnc2nc(N)nc(OCc3ccccc3)c21`, the ED50 entry in test [3] was “inactive”.
On to `Nc1nc(OCc2ccc(Cl)cc2)c2ncn(C3O[C@H](CO)[C@@H](O)[C@H]3O)c2n1` (some centres undefined), for which the ED50 in test [1] amounted to 10 µM; in test [2], 5 µM.
The matching figures for `c1ccc(COc2[nH]cnc3ncnc2-3)cc1`: 85 µM and 36 µM.
For `NC(=O)Cn1cnc2c(OCc3ccccc3)nc(N)nc21`, the ED50 worked out at 47 µM in test [1] and 7.5 µM in test [2].
On to `N#CCn1cnc2nc(N)nc(OCc3ccccc3)c21`, for which, in test [3], the ED50 result is “inactive”.
`Nc1nc(OCc2ccc(Cl)cc2)c2[nH]cnc2n1`: the ED50 in test [1] was 0.2 µM; in test [2] it was 0.08 µM.
In test [1], `Nc1nc(OCc2ccccc2)c2ncn(CC(=O)O)c2n1` had an ED50 of 157 µM. Also, in test [4], the ED50 entry was “inactive”.
In the case of `CCC(O)Cn1cnc2c(OCc3ccccc3)nc(N)nc21` (centres undefined), the ED50 came out at 13 µM in test [1] and 2 µM in test [2].
The matching figures for `CCOC(=O)Cn1cnc2c(OCc3ccccc3)nc(N)nc21`: 30 µM and 3 µM.
On to `Nc1nc(SCc2ccccc2)c2[nH]cnc2n1`, for which the ED50 result in test [3] was “inactive”.
Consider `Nc1nc(OCc2ccccc2)c2ncn([C@H]3C[C@H](O)[C@@H](CO)O3)c2n1`, for which the results for the ED50 in test [1] and in test [2] were 2 µM and 0.5 µM, respectively.
The matching figures for `Cc1ccc(COc2nc(N)nc3c2ncn3C2O[C@H](CO)[C@@H](O)[C@H]2O)cc1` (some centres undefined): 9 µM and 3 µM.
As to `Nc1nc(OCc2ccccc2)c2c(ncn2CC(=O)O)n1`, the ED50 entry in test [4] was “inactive”.
Turning to `CCC(O)Cn1cnc2nc(N)nc(OCc3ccccc3)c21` (centres undefined), in test [3], the ED50 entry is “inactive”.
On to `Cc1ccc(COc2nc(N)nc3nc[nH]c23)cc1`, for which the ED50 in test [1] worked out at 0.2 µM; in test [2] it was 0.08 µM.
Consider `COc1nc(N)nc2nc[nH]c12`, for which the ED50 in test [1] was 350 µM; in test [2], 120 µM.
Take `Cc1ccc(CSc2[nH]c(N)nc3ncnc2-3)cc1`: the ED50 entry in test [3] is “inactive”.
Still for that read-out and setting: to `Nc1nc(O)c2c(ncn2Cc2ccccc2)n1` belongs “inactive”.
For the compound `Nc1nc(OCc2ccc(F)cc2)c2[nH]cnc2n1`, the ED50 in test [1] turned out to be 0.2 µM; in test [2] it was 0.05 µM.
The matching figures for `Nc1nc(OCc2ccccc2)c2ncn(C3O[C@H](CO)[C@@H](O)[C@H]3O)c2n1` (some centres undefined): 11 µM and 2 µM.
Turning to `NC(=O)Cn1cnc2nc(N)nc(OCc3ccccc3)c21`, the ED50 result in test [3] was “inactive”.
Regarding `N#CCn1cnc2c(OCc3ccccc3)nc(N)nc21`, the ED50 stood at 13 µM in test [1] and 0.8 µM in test [2].
Take `Nc1nc(SCc2ccc([N+](=O)[O-])cc2)c2ncn([C@@H]3O[C@H](CO)[C@@H](O)[C@H]3O)c2n1`: in test [3], the ED50 result is “inactive”.
